From ChEMBL document CHEMBL4665889, “Design, Synthesis, and Pharmacological Characterization of a Neutral, Non-Prodrug Thrombin Inhibitor with Good Oral Pharmacokinetics” (J Med Chem, 2020)

Assays:
[1] = Clearance in Wistar rat hepatocytes at 1 uM incubated up to 90 mins by LC-MS/MS analysis; format: ADME, cell-based, Hepatocyte; settings: for CLhep predicted at 1 µM: Wistar
Outline: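 Fresh male Wistar rat hepatocytes, 1 × 10⁶ viable cells/mL, in Williams' medium E at 37 °C, pH 7.4, with 1 μM substrate and <1% acetonitrile. Samples at 2–90 min quenched in acetonitrile and analysed by LC-MS/MS.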

[2] = target: T1, Nuclear receptor subfamily 1 group I member 2 (Homo sapiens, UniProt O75469); experiment: Activation of human PXR expressed in human HepG2 cells; format: ADME, cell-based
T1 sequence (O75469 whole entry): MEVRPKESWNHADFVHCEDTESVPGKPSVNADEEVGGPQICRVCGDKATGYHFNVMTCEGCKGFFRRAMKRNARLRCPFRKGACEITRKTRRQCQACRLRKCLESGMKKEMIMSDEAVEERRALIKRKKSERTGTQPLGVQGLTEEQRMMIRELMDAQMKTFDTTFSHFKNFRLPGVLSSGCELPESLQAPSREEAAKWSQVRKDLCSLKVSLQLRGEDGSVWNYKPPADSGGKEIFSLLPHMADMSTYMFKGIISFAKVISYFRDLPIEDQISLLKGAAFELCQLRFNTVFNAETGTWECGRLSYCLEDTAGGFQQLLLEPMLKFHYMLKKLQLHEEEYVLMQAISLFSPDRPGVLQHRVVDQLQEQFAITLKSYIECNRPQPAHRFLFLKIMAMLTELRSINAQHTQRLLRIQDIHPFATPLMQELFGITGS
Outline: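 HepG2 cells transiently co-transfected with human PXR and a luciferase reporter under the human CYP3A4 promoter, 48 h before readout. 24 h after seeding, 1:3 serial dilutions (2 nM to 50 μM, 0.5% DMSO) added. Luminescence normalized to rifampicin (100%) and DMSO (0%). MEC is the lowest concentration raising signal above 4-fold SD of DMSO background.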

[3] = MRT in Wistar Hannover rat at 0.3 to 0.5 mg/kg, iv by LC-MS/MS analysis; format: ADME, organism-based; settings: in vivo, dose 0.3-0.5 mg/kg, time <=24 hrs
Outline: (§1)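 Male Wistar Hannover rats, catheterized under isoflurane; one day later iv injection into lateral tail vein at 0.3 to 0.5 mg/kg in plasma containing 2% DMSO. Blood sampled via catheter from 0.033 to 24 h. Plasma precipitated with acetonitrile, analysed by LC-MS/MS (10 mM ammonium acetate pH 3.0/acetonitrile gradient). PK parameters calculated from plasma concentrations.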

[4] = AUC/dose in Wistar Hannover rat at 0.3 to 0.5 mg/kg, iv by LC-MS/MS analysis; format: ADME, organism-based; settings: in vivo, dose 0.3-0.5 mg/kg, time <=24 hrs; outline: as §1
[5] = Blood clearance in Wistar Hannover rat at 0.3 to 0.5 mg/kg, iv by LC-MS/MS analysis; format: ADME, organism-based; settings: whole blood, dose 0.3-0.5 mg/kg, time <=24 hrs; outline: as §1
[6] = Ratio of drug level in blood to plasma in Wistar Hannover rat at 0.3 to 0.5 mg/kg, iv by LC-MS/MS analysis; format: ADME, organism-based; settings: blood and plasma, dose 0.3-0.5 mg/kg, time <=24 hrs
[7] = Volume of distribution at steady state in Wistar Hannover rat at 0.3 to 0.5 mg/kg, iv by LC-MS/MS analysis; format: ADME, organism-based; settings: in vivo, dose 0.3-0.5 mg/kg, time <=24 hrs, read-out: Vdss; outline: as §1
[8] = Half life in Wistar Hannover rat at 0.3 to 0.5 mg/kg, iv by LC-MS/MS analysis; format: ADME, organism-based; settings: in vivo, dose 0.3-0.5 mg/kg, time <=24 hrs; outline: as §1
[9] = Oral bioavailability in Wistar Hannover rat at 1 mg/kg by LC-MS/MS analysis; format: ADME, organism-based; settings: in vivo, time <=24 hrs
Outline: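 Catheterized male Wistar Hannover rats dosed by gavage at 1 mg/kg in 10% ethanol/40% PEG/50% water. Blood taken via catheter at 0.083 to 24 h. Plasma precipitated with acetonitrile and analysed by LC-MS/MS. Bioavailability derived against iv dosing at 0.3 to 0.5 mg/kg.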

[10] = Permeability from apical to basolateral side in human Caco2 cells incubated for 2 hrs by LC-MS/MS analysis; format: ADME, cell-based; settings: Caco-2
Outline: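 Caco-2 cells grown 15 d on 0.4 μm inserts, TEER ≥600 Ω. Compound (DMSO stock diluted 100-fold) in HBSS pH 7.4 with 10 mM HEPES and 20 mM glucose, added apically or basolaterally. Incubated 2 h at 37 °C and analysed by LC-MS/MS. Papp = (Vr/P0)·(1/S)·(P2/t); mean and SD.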

[11] = target: T1, Nuclear receptor subfamily 1 group I member 2; experiment: Activation of human PXR human hepatocytes assessed as induction of CYP3A4 mRNA expression incubated for 48 hrs by qPCR analysis; format: ADME, tissue-based, Hepatocyte
Outline: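 Human hepatocytes in collagen sandwich, cultured 1 d, then treated with eight 1:3 serial concentrations for 2 consecutive days with daily media change. mRNA isolated on magnetic beads, reverse transcribed, and quantified by TaqMan qRT-PCR against actin/tubulin. Fold induction over vehicle by ΔΔCt; NOEL reported.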

| SMILES | CLhep predicted at 1 µM [1] [mL/min/kg] | MEC [2] [µM] | Papp A→B at 2 h [10] [×10⁻⁶ cm/s] | other results |
| --- | --- | --- | --- | --- |
| COc1cc(C(=O)N2CC(C)OCC2CCO)cn2nc(NCc3cccc(Cl)c3)nc12 (stereo not drawn) | 31.7 | 11 |  |  |
| COc1cc(C(=O)N2CC(C)OCC2CO)cc2nc(N[C@H](C)c3cccc(Cl)c3)oc12 (stereo partly drawn) | 15.5 | 0.29 |  | MRT [3]: 1.3 h; AUC/dose [4]: 0.47 kg·h/L; clearance [5]: 40 mL/min/kg; blood plasma ratio [6]: 0.88; Vd [7]: 2.7 L/kg; half-life [8]: 1.1 h |
| COc1cc(C(=O)N2CCOC(C)(CCO)C2)cc2nc(N[C@H](C)c3cccc(Cl)c3)oc12 (stereo partly drawn) | 43.3 | 0.58 |  | MRT [3]: 1.8 h; AUC/dose [4]: 0.33 kg·h/L; clearance [5]: 48.3 mL/min/kg; blood plasma ratio [6]: 1.07; Vd [7]: 5.6 L/kg; half-life [8]: 2.7 h; bioavailability [9]: 38% |
| COc1cc(C(=O)N2CC(C)(CCO)OC[C@H]2C)cc2nc(N[C@H](C)c3cccc(Cl)c3)oc12 (stereo partly drawn) | 58.3 | 0.29 |  |  |
| COc1cc(C(=O)N2CC(C)CCC2CCO)cc2nc(NCc3cccc(Cl)c3)oc12 (racemic) | 63.3 | 0.32 | 19.1 |  |
| COc1cc(C(=O)N2CC(C)(CCO)OC[C@H]2C)cc2nc(NCc3cc(Cl)ccn3)oc12 (stereo partly drawn) | 41.7 | 8 |  | MRT [3]: 0.46 h; AUC/dose [4]: 0.23 kg·h/L; clearance [5]: 66.7 mL/min/kg; blood plasma ratio [6]: 1.08; Vd [7]: 2 L/kg; half-life [8]: 0.44 h; NOAEL [11]: > 10000 ng/mL |
| CCCN(CC1CCOC1)C(=O)c1cc(OC)c2oc(NCc3cccc(Cl)c3)nc2c1 (racemic) | 65 |  | 24.6 |  |
| COc1cc(C(=O)N2C[C@@H](C)OC[C@H]2CCO)cc2nc(N[C@H](C)c3cccc(Cl)c3)oc12 | 38.3 | 1.4 |  |  |
| CC[C@@H]1CO[C@@](C)(CCO)CN1C(=O)c1cc(OC)c2oc(N[C@H](C)c3cccc(Cl)c3)nc2c1 | 65 | 0.26 | 6.8 | MRT [3]: 1.2 h; AUC/dose [4]: 0.32 kg·h/L; clearance [5]: 65 mL/min/kg; blood plasma ratio [6]: 1.07; Vd [7]: 3.7 L/kg; half-life [8]: 1 h; NOAEL [11]: 1111 ng/mL |
| COc1cc(C(=O)N2CCC(O)CC2)cc2nc(NCc3cccc(Cl)c3)oc12 | 21.7 | 3.1 | 7.1 |  |
| COc1cc(C(=O)N2C[C@H](C)OC[C@@H]2CCO)cc2nc(N[C@H](C)c3cccc(Cl)c3)oc12 | 45 | 2.8 | 10.1 |  |
| COc1cc(C(=O)N2CCC(O)C(C)C2)cc2nc(NCc3cc(Cl)ccc3O)oc12 (racemic) |  | 8.3 |  |  |
| COc1cc(C(=O)N2CC(C)OCC2C2CC(O)C2)cc2nc(NCc3cc(Cl)ccn3)oc12 (stereo not drawn) | 45 | 8.2 |  |  |
| COc1cc(C(=O)N2CCCC2(C)C)cc2nc(NCc3cccc(Cl)c3)oc12 | 58.3 |  |  |  |
| COc1cc(C(=O)N2CC[C@H](O)[C@@H](C)C2)cc2nc(NCc3cccc(Cl)c3)oc12 | 36.7 |  |  |  |
| COc1cc(C(=O)N2CC(C)(CCO)OC[C@H]2C)cc2nc(N[C@H](CF)c3cccc(Cl)c3)oc12 (stereo partly drawn) | 56.7 | 0.39 |  | MRT [3]: 1.1 h; AUC/dose [4]: 0.33 kg·h/L; clearance [5]: 53.3 mL/min/kg; blood plasma ratio [6]: 0.94; Vd [7]: 3.3 L/kg; half-life [8]: 1.1 h |
| COc1cc(C(=O)N2CC(C)C(O)CC2C2CC2)cc2nc(NCc3cccc(Cl)c3)oc12 (racemic) | 63.3 | 0.26 | 13.8 |  |
| COc1cc(C(=O)N2CC(C)OCC2C2CC(O)C2)cn2nc(NCc3cccc(Cl)c3)nc12 (stereo not drawn) | 50 | 13 | 7.2 |  |

| SMILES | CLhep predicted at 1 µM [1] [mL/min/kg] | MEC [2] [µM] | Papp A→B at 2 h [10] [×10⁻⁶ cm/s] | other results |
| --- | --- | --- | --- | --- |
| CCCCCCOC(=O)NC(=N)c1ccc(NCc2nc3cc(C(=O)N(CCC(=O)OCC)c4ccccn4)ccc3n2C)cc1 [DABIGATRAN ETEXILATE] |  |  |  | MRT [3]: 1.6 h; AUC/dose [4]: 3 kg·h/L; clearance [5]: 9.83 mL/min/kg; Vd [7]: 0.54 L/kg; half-life [8]: 1.2 h; bioavailability [9]: 1.9% |
| COc1cc(C(=O)N2CC(C)CCC2CCO)cc2nc(NCc3cccc(Cl)c3)oc12 (stereo in doubt; 37b) |  | 0.03 |  | CLH ([1]; 1.5 h, 1 µM): 56.7 mL/min/kg |
| COc1cc(C(=O)N2CC(C)OCC2CCO)cc2nc(NCc3cc(Cl)ccn3)oc12 (stereo not drawn) | 20 | 17 | 11.1 | MRT [3]: 0.51 h; AUC/dose [4]: 0.39 kg·h/L; clearance [5]: 40 mL/min/kg; blood plasma ratio [6]: 1.08; Vd [7]: 1.3 L/kg; half-life [8]: 0.5 h; NOAEL [11]: > 10000 ng/mL |
| CCC1CC(O)C(C)CN1C(=O)c1cc(OC)c2oc(NCc3cccc(Cl)c3)nc2c1 (racemic) | 61.7 |  |  |  |
| O=C(NCc1cccc(Cl)c1)c1ccc2cn(CCN3CCOC3=O)nc2c1 |  |  | 6.2 | clearance [5]: 23.3 mL/min/kg |
| COc1cc(C(=O)N2CCOCC2(C)C)cc2nc(NCc3cccc(Cl)c3)oc12 |  | 1.3 |  |  |
| COc1cc(C(=O)N2CC(C)C(O)CC2CCO)cc2nc(NCc3cccc(Cl)c3)oc12 (racemic) | 4.5 | 0.81 | 0.94 |  |
| COc1cc(C(=O)N2CC(C)C(O)CC2C)cc2nc(NCc3cccc(Cl)c3)oc12 (stereo not drawn) | 56.7 | 2.6 | 12.7 |  |
| COc1cc(C(=O)N2CCC(O)C(C)C2)cc2nc(NCc3cccc(Cl)c3)oc12 (racemic) | 45 | 1.4 | 8.4 |  |
| COc1cc(C(=O)N2CCC(O)C(C)C2)cc2nc(NCc3cc(Cl)ccn3)oc12 (racemic) | 14.3 | 3.6 | 4.1 |  |
| COc1cc(C(=O)N2CC(C)OCC2C2CC(O)C2)cc2nc(N[C@H](C)c3cccc(Cl)c3)oc12 (stereo partly drawn) | 56.7 | 3.4 |  |  |
| COc1cc(C(=O)N2CC(C)OCC2C2CC(O)C2)cc2nc(N[C@H](CF)c3cccc(Cl)c3)oc12 (stereo partly drawn) | 56.7 | 3 |  |  |
| COc1cc(C(=O)N2CCC(O)C(C)C2)cc2nc(NC3(c4cccc(Cl)c4)CC3)oc12 (racemic) | 46.7 |  |  |  |
| COc1cc(C(=O)N2CCC(O)C(C)C2)cc2nc(NCc3cncc(Cl)c3)oc12 (racemic) | 40 |  | 0.93 |  |
| COc1cc(C(=O)N2CCC(O)C(C)C2)cn2nc(NCc3cccc(Cl)c3)nc12 (racemic) | 35 | 20 | 7.1 |  |
| COc1cc(C(=O)N2CC(C)(CCO)OC[C@H]2C)cn2nc(NCc3cccc(Cl)c3)nc12 (stereo partly drawn) | 46.7 | 15 | 8.1 | MRT [3]: 0.36 h; AUC/dose [4]: 0.16 kg·h/L; clearance [5]: 76.7 mL/min/kg; blood plasma ratio [6]: 1.35; Vd [7]: 2.2 L/kg; half-life [8]: 0.32 h; NOAEL [11]: > 10000 ng/mL |
| COc1cc(C(=O)N2CC[C@@H](O)C(C)(C)C2)cc2nc(NCc3cccc(Cl)c3)oc12 (racemic) | 51.7 | 6.3 |  |  |
